# Test results reported in ChEMBL document CHEMBL4627349, “Synthesis and evaluation of the performance of a small molecule library based on diverse tropane-related scaffolds” (Bioorg Med Chem, 2020).
# Activity calls are given as the source filed them.
# What was measured:
# Plasmodium falciparum = test: Antiplasmodial activity against chloroquine-sensitive Plasmodium falciparum NF54 by lactate dehydrogenase assay; format: functional, organism-based
# Outline: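 Dose-response format against chloroquine-susceptible NF54 parasites, with lactate dehydrogenase activity as the parasite-viability marker.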
# [1] = Inhibition of Hedgehog signaling pathway in mouse C3H10T1/2 cells assessed as reduction in osteoblast differentiation measured after 96 hrs by alkaline phosphatase CDP-star substrate based luminescence assay; format: cell-based; settings: C3H 10T1/2, 96 h
# C3H 10T1/2 = test: Inhibition of Hedgehog signaling pathway in mouse C3H10T1/2 cells assessed as reduction in osteoblast differentiation at 10 uM measured after 96 hrs by alkaline phosphatase CDP-star substrate based luminescence assay relative to control; format: cell-based
# Outline: (§1)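 Single-concentration primary screen at 10 µM in an osteoblast differentiation assay for Hedgehog signalling inhibition, with cell viability monitored alongside. Hits were defined as at least 50% inhibition of signalling with <20% impact on cell viability.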
# [2] = Cytotoxicity against mouse C3H10T1/2 cells assessed as effect on cell viability at 10 uM relative to control; format: cell-based, C3H 10T1/2; settings: read-out: Activity; outline: as §1
SMILES,Activity (Plasmodium falciparum),IC50 (Plasmodium falciparum),further results
CS(=O)(=O)C1CC2c3ncccc3CC1N2Cc1ccccc1 (centres undefined),Active,–,–
CN1C2CC(S(=O)(=O)N(C)C)C1Cc1cccnc12 (centres undefined),Active,–,–
CS(=O)(=O)C1CC2c3c(c4ccccc4n3S(C)(=O)=O)CC1N2Cc1ccccc1 (centres undefined),–,–,EC50 [1]: 4.4 µM; inhibition (C3H 10T1/2): > 50%; viability at 10 µM [2]: < 20%
CN1C2CC(S(C)(=O)=O)C1C(c1ccc(F)cc1)CC2OCc1ccc(C#N)cc1 (centres undefined),–,5.5 µM,–
CS(=O)(=O)C1CC2C(=O)c3n[nH]c(C(=O)O)c3C1N2Cc1ccccc1 (centres undefined),–,5.4 µM,–
CN1C2CC(S(C)(=O)=O)C1Cc1c(-c3ccccc3)ccnc12 (centres undefined),Active,–,–
CS(=O)(=O)C1CC2c3c(c4ccccc4n3CC#N)CC1N2Cc1ccccc1 (centres undefined),–,–,EC50 [1]: 4.2 µM; inhibition (C3H 10T1/2): > 50%; viability at 10 µM [2]: < 20%
CN1C2CC(S(C)(=O)=O)C1C1CN(c3ccccn3)CC1C2O (centres undefined),–,5.4 µM,–
CN1C2CC(S(C)(=O)=O)C1Cc1cccnc12 (centres undefined),Active,–,–
CN(Cc1ccc(OC(F)(F)F)cc1)C1CCC2C(S(C)(=O)=O)CC1N2C (centres undefined),–,5.7 µM,–
